# Reference: ChEMBL document CHEMBL1150781, “High-level gentamicin resistance mediated by a Tn4001-like transposon in seven nonclonal hospital isolates of Streptococcus pasteurianus” (2007)
# Experiments:
# Type in all cases: functional
# [1] = test system: Streptococcus pasteurianus; assay: Antibacterial activity against high-level gentamicin resistant Streptococcus pasteurianus SB41 isolate carrying transposon-borne resistance gene [aac(6')Ie-aph(2'')Ia] by agar dilution method
# Procedure, shortened: (§1)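 MIC by agar dilution following CLSI guidelines; test organisms were clinical S. bovis/S. pasteurianus isolates recovered from blood cultures.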
# [2] = test system: Streptococcus pasteurianus; assay: Antibacterial activity against high-level gentamicin resistant Streptococcus pasteurianus SB28 isolate carrying transposon-borne resistance gene [aac(6')Ie-aph(2'')Ia] by agar dilution method; procedure, shortened: as §1
# Enterococcus faecalis = assay: Antimicrobial activity against Enterococcus faecalis ATCC 29212 by agar dilution method
# [3] = test system: Streptococcus pasteurianus; assay: Antibacterial activity against high-level gentamicin resistant Streptococcus pasteurianus SB33 isolate carrying transposon-borne resistance gene [aac(6')Ie-aph(2'')Ia] by agar dilution method; procedure, shortened: as §1
# [4] = test system: Streptococcus pasteurianus; assay: Antibacterial activity against high-level gentamicin resistant Streptococcus pasteurianus SB34 isolate carrying transposon-borne resistance gene [aac(6')Ie-aph(2'')Ia] by agar dilution method; procedure, shortened: as §1
# [5] = test system: Streptococcus pasteurianus; assay: Antibacterial activity against high-level gentamicin resistant Streptococcus pasteurianus SB40 isolate carrying transposon-borne resistance gene [aac(6')Ie-aph(2'')Ia] by agar dilution method; procedure, shortened: as §1
# Streptococcus equinus = assay: Antibacterial activity against Streptococcus bovis ATCC 33317 by agar dilution method
# Procedure, shortened: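 MIC read by agar dilution against S. bovis/S. pasteurianus, run to CLSI guidelines.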
# [6] = test system: Streptococcus pasteurianus; assay: Antibacterial activity against high-level gentamicin resistant Streptococcus pasteurianus SB10 isolate carrying transposon-borne resistance gene [aac(6')Ie-aph(2'')Ia] by agar dilution method; procedure, shortened: as §1
# [7] = test system: Streptococcus pasteurianus; assay: Antibacterial activity against high-level gentamicin resistant Streptococcus pasteurianus SB30 isolate carrying transposon-borne resistance gene [aac(6')Ie-aph(2'')Ia] by agar dilution method; procedure, shortened: as §1
SMILES,MIC [1],MIC [2],MIC (Enterococcus faecalis),MIC [3],MIC [4],MIC [5],MIC (Streptococcus equinus),MIC [6],MIC [7]
CCN[C@@H]1C[C@H](N)[C@@H](O[C@H]2OC(CN)=CC[C@H]2N)[C@H](O)[C@H]1O[C@H]1OC[C@](C)(O)[C@H](NC)[C@H]1O [NETILMICIN],8 µg/mL,512 µg/mL,4 µg/mL,16 µg/mL,32 µg/mL,16 µg/mL,16 µg/mL,64 µg/mL,128 µg/mL
NCC[C@H](O)C(=O)N[C@@H]1C[C@H](N)[C@@H](O[C@H]2O[C@H](CN)[C@@H](O)[C@H](O)[C@H]2O)[C@H](O)[C@H]1O[C@H]1O[C@H](CO)[C@@H](O)[C@H](N)[C@H]1O [AMIKACIN],32 µg/mL,512 µg/mL,64 µg/mL,32 µg/mL,32 µg/mL,32 µg/mL,64 µg/mL,64 µg/mL,128 µg/mL
CC[C@H]1OC(=O)[C@H](C)[C@@H](O[C@H]2C[C@@](C)(OC)[C@@H](O)[C@H](C)O2)[C@H](C)[C@@H](O[C@@H]2O[C@H](C)C[C@H](N(C)C)[C@H]2O)[C@](C)(O)C[C@@H](C)C(=O)[C@H](C)[C@@H](O)[C@]1(C)O [ERYTHROMYCIN],> 512 µg/mL,> 512 µg/mL,2 µg/mL,> 512 µg/mL,> 512 µg/mL,> 512 µg/mL,0.06 µg/mL,> 512 µg/mL,> 512 µg/mL
NC[C@H]1O[C@H](O[C@H]2[C@H](O)[C@@H](O[C@H]3O[C@H](CO)[C@@H](O)[C@H](N)[C@H]3O)[C@H](N)C[C@@H]2N)[C@H](O)[C@@H](O)[C@@H]1O [KANAMYCIN],> 4100 µg/mL,> 4100 µg/mL,16 µg/mL,4100 µg/mL,> 4100 µg/mL,> 4100 µg/mL,128 µg/mL,> 4100 µg/mL,4100 µg/mL
CN[C@@H]1[C@H](O[C@H]2[C@H](O[C@H]3[C@H](O)[C@@H](O)[C@H](N=C(N)N)[C@@H](O)[C@@H]3N=C(N)N)O[C@@H](C)[C@]2(O)C=O)O[C@@H](CO)[C@H](O)[C@H]1O [STREPTOMYCIN],32 µg/mL,64 µg/mL,32 µg/mL,32 µg/mL,32 µg/mL,32 µg/mL,64 µg/mL,32 µg/mL,64 µg/mL
CCC[C@@H]1C[C@@H](C(=O)N[C@@H]([C@H]2O[C@H](SC)[C@H](O)[C@@H](O)[C@H]2O)[C@H](C)Cl)N(C)C1 [CLINDAMYCIN],512 µg/mL,16 µg/mL,4 µg/mL,512 µg/mL,128 µg/mL,512 µg/mL,< 0.03 µg/mL,256 µg/mL,0.5 µg/mL
CN(C)[C@@H]1C(O)=C(C(N)=O)C(=O)[C@@]2(O)C(O)=C3C(=O)c4c(O)cccc4[C@@](C)(O)[C@H]3C[C@@H]12 [TETRACYCLINE],256 µg/mL,128 µg/mL,16 µg/mL,256 µg/mL,0.25 µg/mL,256 µg/mL,0.25 µg/mL,128 µg/mL,128 µg/mL
CN(C)c1ccc(O)c2c1C[C@H]1C[C@H]3[C@H](N(C)C)C(O)=C(C(N)=O)C(=O)[C@@]3(O)C(O)=C1C2=O [MINOCYCLINE],8 µg/mL,16 µg/mL,,16 µg/mL,0.12 µg/mL,16 µg/mL,,8 µg/mL,8 µg/mL
